Tests used:
[1] = system: HCT-15; experiment: Growth inhibition of human HCT15 cells after 7 days by celltiter-glo assay; assay type: functional; details: HCT-15, 168 h
[2] = system: HT-29; experiment: Growth inhibition of human HT-29 cells after 7 days by celltiter-glo assay; assay type: functional; details: HT-29, 168 h
[3] = system: NCI-H460; experiment: Growth inhibition of human NCI-H460 cells after 7 days by celltiter-glo assay; assay type: functional; details: NCI-H460, 168 h
[4] = system: SK-OV-3; experiment: Growth inhibition of human SKOV3 cells after 7 days by celltiter-glo assay; assay type: functional; details: SK-OV-3, 168 h
[5] = Growth inhibition of human p53 deficient H1299 cells after 7 days by celltiter-glo assay; assay type: functional; details: NCI-H1299, 168 h
Procedure, shortened: (§1)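 Cells seeded at 500 per well in 384-well plates. Compounds came from 30 mM DMSO stocks, serially diluted and tested in quadruplicate. Incubation was 7 d at 37 °C under 5% CO2. Calcein AM (10 μM) and EthD-1 were added, followed by a fluorescence read. CellTiter-Glo lysis was then done for 10 min at room temperature, with a luminescence read. GI50 came from curve fitting.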

[6] = system: SF-268; experiment: Growth inhibition of human SF268 cells after 7 days by celltiter-glo assay; assay type: functional; details: SF-268, 168 h
[7] = system: A549; experiment: Growth inhibition of human A549 cells expressing p53 after 7 days by celltiter-glo assay; assay type: functional; details: A549, 168 h
[8] = system: MCF7; experiment: Growth inhibition of human MCF7 cells after 7 days by celltiter-glo assay; assay type: functional; details: MCF7, 168 h
[9] = system: DU-145; experiment: Growth inhibition of human DU145 cells after 7 days by celltiter-glo assay; assay type: functional; details: DU-145, 168 h
[10] = Growth inhibition of human p53 deficient Hep3B cells after 7 days by celltiter-glo assay; assay type: functional, Hep 3B2; details: 168 h; procedure, shortened: as §1

Compound	GI50 [1]	GI50 [2]	GI50 [3]	GI50 [4]	GI50 [5]	GI50 [6]	GI50 [7]	GI50 [8]	GI50 [9]	GI50 [10]
CO[C@@H]1[C@@H](OC(N)=O)[C@@H](O)C(N(CCCc2ccc(N(CCCl)CCCl)cc2)OC)OC1(C)C (stereo not given in full)	1.7 µM	6 µM	9.7 µM	5.4 µM	1.3 µM	5.1 µM	5.8 µM	4.8 µM	6.7 µM	6 µM
CON(CCCc1ccc(N(CCCl)CCCl)cc1)C1C[C@@H](O)[C@@H](O)[C@@H](CO)O1 (stereo not given in full)	1.6 µM	3.5 µM	6.6 µM	2.4 µM	1.5 µM	2.2 µM	3.2 µM	1.04 µM	5 µM	3.3 µM
CON(CCCc1ccc(N(CCCl)CCCl)cc1)[C@H]1OC[C@H](O)[C@@H](O)[C@@H]1O	0.83 µM	1.5 µM	2.9 µM	2.4 µM	0.93 µM	1.5 µM	2.2 µM	1.2 µM	2.2 µM	1.6 µM
CON(CCCc1ccc(N(CCCl)CCCl)cc1)[C@@H]1O[C@H](C)[C@@H](O)[C@H](O)[C@H]1O	1.1 µM	2.2 µM	8.5 µM	2.9 µM	1.8 µM	2.9 µM	4.6 µM	5.8 µM	4.9 µM	4.4 µM
CON(CCCc1ccc(N(CCCl)CCCl)cc1)C1O[C@@H](C)[C@H](OC(C)=O)[C@@H](OC(C)=O)[C@H]1OC(C)=O (stereo not given in full)	3.7 µM	4.3 µM	7.8 µM	3.9 µM	5 µM	3 µM	3.5 µM	3.2 µM	4.5 µM	4.6 µM
CON(CCCc1ccc(N(CCCl)CCCl)cc1)C1C[C@H](O)[C@H](O)[C@@H](C)O1 (stereo not given in full)	1.3 µM	2.1 µM	6.5 µM	3 µM	1.1 µM	2.8 µM	2.7 µM	6.3 µM	4.3 µM	3.2 µM
CON(CCCc1ccc(N(CCCl)CCCl)cc1)[C@@H]1O[C@H](CCl)[C@@H](O)[C@H](O)[C@H]1O	1.2 µM	2.1 µM	5.8 µM	2.1 µM	1.3 µM	2.1 µM	3 µM	4.9 µM	3.7 µM	3.2 µM
CON(CCCc1ccc(N(CCCl)CCCl)cc1)C1O[C@H](CO)[C@@H](O[C@@H]2O[C@H](CO)[C@@H](O)[C@H](O)[C@H]2O)[C@H](O)[C@H]1O (stereo not given in full)	2.3 µM	1.9 µM	3.8 µM	1.8 µM	1.8 µM	1.5 µM	1.6 µM	1.7 µM	1.8 µM	1.2 µM
CON(CCCc1ccc(N(CCCl)CCCl)cc1)[C@H]1O[C@@H](CO)[C@H](O)[C@@H](O)[C@@H]1O	2.8 µM	4.6 µM	14.3 µM	4.5 µM	1.6 µM	2.2 µM	6.8 µM	1.8 µM	7 µM	5 µM
CON(CCCc1ccc(N(CCCl)CCCl)cc1)[C@@H]1O[C@H](C(=O)O)[C@@H](O)[C@H](O)[C@H]1O	1.03 µM	3.2 µM	9.1 µM	3.1 µM	0.99 µM	1.6 µM	5.5 µM	6 µM	3.9 µM	4.9 µM
CON(CCCc1ccc(N(CCCl)CCCl)cc1)C1OC[C@H](O)[C@@H](O)[C@H]1O (stereo not given in full)	0.95 µM	2.4 µM	5.8 µM	1.8 µM	0.88 µM	1.2 µM	2.2 µM	0.94 µM	3.9 µM	3 µM
CON(CCCc1ccc(N(CCCl)CCCl)cc1)[C@@H]1O[C@H](CO)[C@@H](O)[C@H](O)[C@H]1F	1.08 µM	2.4 µM	6.4 µM	2 µM	1.2 µM	2.2 µM	2.6 µM	7.3 µM	4.2 µM	3.2 µM
CON(CCCc1ccc(N(CCCl)CCCl)cc1)[C@@H]1O[C@H](CO)[C@@H](O)[C@H](O)[C@H]1O	2.8 µM	2.9 µM	12.3 µM	3 µM	1.4 µM	1.8 µM	4.5 µM	1.5 µM	5.5 µM	3.4 µM
CON(CCCc1ccc(N(CCCl)CCCl)cc1)C1O[C@H](C(=O)O)[C@H](O)[C@H](O)[C@H]1O (stereo not given in full)	8.1 µM	14.9 µM	34 µM	12.8 µM	4.9 µM	8.9 µM	17.1 µM	4.5 µM	16.3 µM	14.7 µM
CON(CCCc1ccc(N(CCCl)CCCl)cc1)C1OC[C@H](O)[C@H](O)[C@H]1O (stereo not given in full)	1 µM	1.9 µM	6.1 µM	2.2 µM	0.84 µM	1.9 µM	2.3 µM	5.4 µM	3.6 µM	1.9 µM
CON(CCCc1ccc(N(CCCl)CCCl)cc1)C1OC[C@H](O)[C@H]1O (stereo not given in full)	0.82 µM	1.2 µM	1.9 µM	2.1 µM	0.72 µM	1.3 µM	2 µM	0.87 µM	2.1 µM	1.4 µM
CON(CCCc1ccc(N(CCCl)CCCl)cc1)[C@@H]1O[C@H](CO)[C@@H](O)[C@H](F)[C@H]1O	1.2 µM	2.6 µM	7.1 µM	2.2 µM	1.3 µM	2.2 µM	3 µM	7 µM	4.1 µM	3.2 µM
CON(CCCc1ccc(N(CCCl)CCCl)cc1)C1O[C@H](CO)[C@H](O)[C@H](O)[C@H]1O (stereo not given in full)	2.4 µM	3.3 µM	9.7 µM	3.4 µM	1.3 µM	1.9 µM	4.4 µM	1.3 µM	5.6 µM	3.6 µM
CO[C@@H]1[C@@H](O)[C@H](N(CCCc2ccc(N(CCCl)CCCl)cc2)OC)O[C@H](CO)[C@H]1O	1.1 µM	2.7 µM	7.8 µM	2.4 µM	1.7 µM	2.8 µM	3.6 µM	8.3 µM	5.1 µM	4.2 µM
O=C(CCCc1ccc(N(CCCl)CCCl)cc1)NN[C@@H]1OC[C@@H](O)[C@H](O)[C@H]1O	> 100 µM	7.2 µM	26 µM	12 µM	3.9 µM	2.5 µM	14.8 µM	4.5 µM	19 µM	5.5 µM
CON(CCCc1ccc(N(CCCl)CCCl)cc1)[C@H]1C[C@@H](O)[C@H](O)[C@@H](CO)O1	0.7 µM	1.2 µM	5.4 µM	1.12 µM	0.58 µM	2.5 µM	3.1 µM	5.4 µM	4.3 µM	3.7 µM
O=C(CCCc1ccc(N(CCCl)CCCl)cc1)NN[C@@H]1O[C@H]2[C@H](OC(=O)[C@H]2O)[C@H]1O	> 100 µM	30 µM	43 µM	37 µM	12.9 µM	8.9 µM	31 µM	9.9 µM	23 µM	17.7 µM
CON(CCCc1ccc(N(CCCl)CCCl)cc1)C1OC[C@H](O)[C@H](O)[C@@H]1O (stereo not given in full)	2.1 µM	2.2 µM	5.7 µM	2 µM	3.3 µM	2.1 µM	2.4 µM	0.97 µM	3.7 µM	2.4 µM
O=C1O[C@@H]2[C@@H](O)[C@H](N(O)CCCc3ccc(N(CCCl)CCCl)cc3)O[C@@H]2[C@@H]1O	8.5 µM	9.9 µM	13.1 µM	10.1 µM	3.8 µM	3.1 µM	10.4 µM	4.1 µM	14.8 µM	7.2 µM
C[C@H]1OC(N(O)CCCc2ccc(N(CCCl)CCCl)cc2)[C@H](O)[C@@H](O)[C@H]1O (stereo not given in full)	3.8 µM	4.6 µM	4.9 µM	4.7 µM	2.6 µM	1.4 µM	6.4 µM	2.7 µM	5.7 µM	3.6 µM
CON(CCCc1ccc(N(CCCl)CCCl)cc1)[C@@H]1O[C@H](CO[C@@H]2O[C@H](CO)[C@H](O)[C@H](O)[C@H]2O)[C@@H](O)[C@H](O)[C@H]1O	20 µM	27.4 µM	45.5 µM	27 µM	17.8 µM	16.3 µM	40 µM	21 µM	36 µM	29 µM

— ChEMBL document CHEMBL1275392, “Assessment of chemoselective neoglycosylation methods using chlorambucil as a model” (2010)
